Shown are actives, neighbours in structure and some others; about 4.5% of the full set was active somewhere.
MrgX1 ag – agonists of human MrgX1 receptor. MrgX1-HEK293 cells, Fluo-4 calcium fluorescence, agonist mode; active compounds read high. AID 588627. hit rate 0.44% among 310,000. B-score at 10 µM;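 active = calcium response B-score plate-corrected fluorescence ratio at least 3 library SD, with starting fluorescence B-score inside 5 SD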
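Material – MrgX1-expressing HEK293 cells · Input – 15,000 cells seeded per well · Dosing – compound as first of three additions · Times – overnight seeding, then 1 h dark dye loading · Measured by – kinetic Fluo-4 NW fluorescence of intracellular calcium · Read-out – B-scored fluorescence response ratio · Benchmarks – positive and negative control wells on each plate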
MrgX1 antagonist – human MrgX1 receptor antagonism, primary screen | MRGX1-HEK293 calcium flux, Fluo-4, BAM8-22 antagonism; active compounds read low | B-score at 10 µM | hit rate 1.3% among 310,000 | AID 588676;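 active = calcium-response B-score plate-corrected more than 3 library SD below zero, starting fluorescence within 5 deviations, no agonist response on first addition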;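 also: peak minus trough fluorescence over baseline after final BAM8-22 challenge near maximal dose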
RGS4 pot – RGS4 potentiation or activation | HEK293 M3R/inducible RGS4, carbachol calcium flux Fluo4; active compounds read low | B-score at 10 µM | hit rate 0.92% among 310,000 | AID 463111;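 active = B-score of the integrated calcium signal more than 4 SD below the library mean, with starting fluorescence not abnormally high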;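 also: negative B-score means reduced calcium response which marks RGS4 activation or potentiation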
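Material: M3R-expressing HEK293 line, RGS4 induced by doxycycline | Schedule: Overnight RGS4 induction, 30 min dye load 37 °C, 20 min compound RT | Measured by: Fluo4 fluorescence kinetic imaging of calcium | Read-out: Integrated calcium ratio converted to B score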
PHOSPHO1 block – PHOSPHO1 (human) inhibition | Q8TCT1 | recombinant PHOSPHO1, absorbance phosphatase assay | inhibition, % at 13.3 µM | hit rate 1.1% among 290,000; in the data active = inhibition above about 60%
Target sequence (Q8TCT1 whole entry, looked up): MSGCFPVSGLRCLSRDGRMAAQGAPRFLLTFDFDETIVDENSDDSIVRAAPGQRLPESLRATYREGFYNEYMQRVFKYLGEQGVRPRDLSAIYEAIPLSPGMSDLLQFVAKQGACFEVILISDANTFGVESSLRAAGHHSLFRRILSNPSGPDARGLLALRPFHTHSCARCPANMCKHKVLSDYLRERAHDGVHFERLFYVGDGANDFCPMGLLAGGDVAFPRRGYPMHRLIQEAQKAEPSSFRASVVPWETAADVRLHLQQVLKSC
MrgX1 PAM – human MrgX1 positive allosteric modulation, primary screen; MrgX1-HEK293, Fluo-4 calcium flux, FDSS; active compounds read high; Q96LB2; B-score at 10 µM; hit rate 0.63% among 310,000;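 active = plate-corrected calcium response at least 3 library SD above typical, normal starting fluorescence, not activating the receptor alone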;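 also: compound read alongside a low EC10 to EC30 dose of BAM8-22 agonist; peak minus trough fluorescence over baseline measured at the second addition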
RGS4 inh – human RGS4 inhibition; AID 463165; P49798; hit rate 0.45% among 310,000; B-score at 10 µM; HEK293 M3R/RGS4 inducible, Fluo-4 calcium flux; active compounds read high; triggered by carbachol at its EC20;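 active = B-score, a plate-corrected calcium signal, over three deviations above library mean, with baseline fluorescence within five deviations of library mean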;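 also: RGS4 expression induced by doxycycline in cells with stable M3 receptor; B-score is computed from the integrated fluorescence ratio over baseline after carbachol; higher B-score means a larger calcium signal and so more RGS4 inhibition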
Target sequence (P49798 whole entry, looked up): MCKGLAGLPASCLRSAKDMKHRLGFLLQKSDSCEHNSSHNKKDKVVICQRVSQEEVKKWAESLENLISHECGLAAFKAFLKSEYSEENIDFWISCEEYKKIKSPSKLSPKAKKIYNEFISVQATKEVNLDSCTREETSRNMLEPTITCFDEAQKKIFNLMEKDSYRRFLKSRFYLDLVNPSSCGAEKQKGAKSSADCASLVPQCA
MrgX1 allo conf – confirmation of human MrgX1 receptor positive allosteric modulators; shares compounds with MrgX1 PAM; MrgX1-HEK293, Fluo-4 calcium fluorescence, FDSS; activation (ratio percentage), % at 10 µM; hit rate 13% among 1,200; AID 602413;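 active = ratio at least 3 SD above the weak peptide control, stable starting fluorescence, no direct agonism earlier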;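 also: compound followed by low BAM8-22 agonist challenge near EC20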
MrgX1 antag conf – human MrgX1 receptor antagonism, re-confirmation screen; shares compounds with MrgX1 antagonist; MrgX1-HEK293, BAM8-22 calcium flux, Fluo-4; active compounds read low; remaining BAM8-22 calcium response % of control (active compounds read low), % at 10 µM; hit rate 19% among 2,300; AID 602420;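 active = remaining agonist calcium response no higher than 100% minus 3 SD of agonist-only control wells, with starting fluorescence near control levels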;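 also: agonist BAM8-22 given at a near maximal EC90 to ECmax level; peak minus minimum fluorescence divided by baseline after agonist addition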
HEK293 Ca flux – MrgX1 antagonist counter-screen hit in parental HEK293 cells; shares compounds with MrgX1 antagonist; fluorescence ratio F(max-min)/F0 at 10 µM; hit rate 2% among 4,000; Fluo-4 calcium fluorescence, FDSS;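 active = duplicate-averaged calcium fluorescence ratio at least three times the standard deviation of buffer wells, a nonspecific response in parental cells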
HEK293 Ca counter – MrgX1 allosteric activator counter-screen hit in parental HEK293 cells. shares compounds with MrgX1 antagonist. hit rate 0.4% among 4,000. parental HEK293 calcium flux, Fluo-4 fluorescence ratio; active compounds read high. AID 624114. fluorescence ratio F(max-min)/F0 at 10 µM;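 active = calcium fluorescence ratio, averaged over duplicates, at least 3 SD of the buffer-well ratio, meaning a nonspecific response in receptor-free cells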;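 also: untransfected parental HEK293 lacking MrgX1 used as counterscreen for MrgX1 allosteric activators; fluorescence change taken during the second addition on a kinetic imager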
HEK293 Ca cntr2 – counter-screen for MrgX1 activators: effect in parental HEK293 cells; shares compounds with MrgX1 antagonist; Fluo-4 calcium fluorescence (FDSS); active compounds read high; fluorescence ratio F(max-min)/F0 at 10 µM; hit rate 8.7% among 4,000;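 active = calcium fluorescence ratio at least three times the spread of buffer wells, meaning a non-specific response in parental cells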
Numbers without * were called inactive; i = inactive; x = not tested or not shown.

SMILES	MrgX1 ag	MrgX1 antagonist	RGS4 pot	PHOSPHO1 block	MrgX1 PAM	RGS4 inh	MrgX1 allo conf	HEK293 Ca flux	HEK293 Ca counter	HEK293 Ca cntr2	others
Cc1ccc(OCC(=O)Nc2ccccc2N2CCOCC2)c(C)c1	i	i	i	50	9.9*	i	i	i	i	i
CCN(CC)S(=O)(=O)c1cccc(NC(=O)COc2ccc(C#N)cc2OC)c1	i	i	i	-5	i	i	x	x	x	x
CC1=CSC2=NC(=O)/C(=C\c3cccn3-c3ccc([N+](=O)[O-])cc3)C(=N)N12	i	i	i	-12	26*	i	24%*	i	i	i
O=C(CC1SCCNC1=O)Nc1ccc(F)c(Cl)c1 (stereo not drawn)	i	i	i	-20	9.9*	i	i	i	i	i
CCCC(C)NC(=O)COC(=O)c1cccc(NS(C)(=O)=O)c1 (stereo not drawn)	i	i	i	33	i	i	x	x	x	x
O=C(N/N=C/c1cc([N+](=O)[O-])ccc1Cl)c1cc(-c2ccccc2)nc2ccccc12	i	i	i	25	i	i	x	x	x	x
COc1ccc(-c2cc(C(F)(F)F)nc(SCC(=O)Nc3ccc4c(c3)OCO4)n2)cc1	i	i	i	-12	9.2*	i	i	i	i	i
CC(C)C(O)(c1ccccc1)C(CN1CCOCC1)c1ccccc1 (stereo not drawn)	i	i	i	28	8.4*	i	i	i	i	i
O=C(Nc1ccc(F)c(Cl)c1)N1CCCC1	i	i	i	5	13*	i	i	i	i	i
O=C(c1ccc(S(=O)(=O)N2CCCCC2)cc1)N1CCCC(C(F)(F)F)C1 (stereo not drawn)	i	i	i	x	i	i	x	x	x	x
CCOC(=O)C1=C(C)N=c2s/c(=C/c3ccc(OCC(=O)O)cc3)c(=O)n2C1c1ccc(OC)cc1OC (stereo not drawn)	i	i	i	8	i	i	x	x	x	x
O=C(NCCCNC(=O)c1ccc(-c2cccc(Cl)c2)o1)c1cnccn1	i	i	i	-33	13*	i	i	i	i	i
O=C(COc1ccccc1Cl)NC1CC1	i	i	i	43	i	i	x	x	x	x
COc1ccccc1N1CCN(C2=Nc3cccc4cccc2c34)CC1	i	i	-7*	-15	8.9*	i	i	i	i	i
Cc1cccc2[nH]c(SCC(=O)N3CCOCC3)nc12	i	i	i	10	i	i	x	x	x	x
O=c1c(-c2ccccc2)c(-c2ccccc2)oc2cc(O)cc(O)c12	i	i	i	x	i	i	x	x	x	x
O=C(COC(=O)c1cc(Br)ccc1Cl)NC1CCCC1	i	i	i	-10	8*	i	i	i	i	i
Cc1cccc(Oc2ncnc3oc(-c4ccccc4)cc23)c1C	i	i	i	14	12*	i	7.6%*	i	i	i
O=c1oc2ccccc2n1Cc1cccc(C(F)(F)F)c1	i	i	i	x	i	i	x	x	x	x
Cc1ncoc1C(=O)N1CCCC(C(=O)Nc2cccc(-c3ccc(F)cc3)c2)C1 (stereo not drawn)	i	i	i	19	i	i	x	x	x	x
O=C(c1cccs1)N1CCc2c([nH]c3ccccc23)C1c1ccccn1 (stereo not drawn)	i	i	i	14	i	i	x	x	x	x
COc1ccccc1OCCNC(=O)C1CCN(C(C)=O)CC1	i	i	i	20	i	i	x	x	x	x
COc1ccccc1-n1c(C)cc(/C=C2/C(=N)N3C(=NC2=O)SN=C3S(C)(=O)=O)c1C	i	i	i	-36	21*	i	i	i	i	i
COC(=O)CNC(=O)COC(=O)Cc1ccc(Cl)cc1	i	i	i	-1	i	i	x	x	x	x
Cc1ccc(N=Cc2sc(O)c3ccccc23)cc1	i	-6.9*	i	26	7*	i	i	i	i	i	MrgX1 antag conf=75%*
SMILES	MrgX1 ag	MrgX1 antagonist	RGS4 pot	PHOSPHO1 block	MrgX1 PAM	RGS4 inh	MrgX1 allo conf	HEK293 Ca flux	HEK293 Ca counter	HEK293 Ca cntr2	others
Cc1ccc(-n2nc(C)c3c(C(=O)OCC(=O)N(C)C4CCS(=O)(=O)C4)cc(-c4ccccc4)nc32)cc1 (stereo not drawn)	i	i	i	5	i	i	x	x	x	x
COC(=O)C1CCN(c2cc(Cl)nc(N)n2)CC1	i	i	i	-23	8.1*	i	i	i	i	i
Cc1cc(OCC(=O)Nc2ccccc2N2CCCC2)ccc1C(C)C	i	i	i	x	22*	i	13%*	i	i	i
Cc1c[nH]c2cccc(OCC(CNC(C)(C)C)OC(=O)c3ccccc3)c12 (stereo not drawn)	i	i	i	33	i	i	x	x	x	x
O=C(O)c1c2c(nc3ccccc13)/C(=C/c1ccc(OC(F)F)cc1)CCC2	i	i	i	14	i	i	x	x	x	x
CCCCCCn1c(N2CCCC2)nc2c1c(=O)[nH]c(=O)n2C	i	i	i	20	12*	i	9.9%*	i	i	i
Cc1ccn2c(Nc3ccccc3C)c(-c3ccccn3)nc2c1	i	i	i	23	9.1*	i	i	i	i	i
COCCCNC(=O)c1ccc(S(=O)(=O)c2ccc(Cl)cc2)c(NC(C)=O)c1	i	i	i	33	i	i	x	x	x	x
Cc1nn(-c2ccccc2)nc1C(=O)Nc1nnc(C(F)(F)F)s1	i	i	i	2	6.5*	i	i	i	i	68*
CCN(c1cccc(C)c1)S(=O)(=O)c1ccc(-n2cccn2)cc1	i	i	i	-1	7*	i	i	i	i	i
Cc1c(-c2ccn[nH]2)cc(NC(=O)c2ccc(Cl)cc2)c(=O)n1N	i	i	i	28	i	i	x	x	x	x
